Source: ChEMBL document CHEMBL1221385, “Iminoheterocycles as gamma-secretase modulators” (Bioorg Med Chem Lett, 2010)

Tests used:
[1] = Selectivity ratio of total amyloid beta to amyloid beta 42
Outline: (§1)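 HEK293 cells stably transfected with APP (Swedish plus London mutations, pcDNA3.1) treated with compound for 5 h; Aβ in conditioned medium read by MSD sandwich immunoassay: Aβ42 with TAG-G2-11/biotin-4G8, Aβ40 with TAG-G2-10/biotin-4G8, total Aβ with TAG-W02/biotin-4G8. IC50 from Aβ42; ratio is total Aβ over Aβ42.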

[2] = target: Gamma-secretase; experiment: Inhibition of gamma secretase-mediated amyloid beta42 production in HEK293 cells; format: cell-based, Homo sapiens; outline: as §1
[3] = tested on: Rattus norvegicus; experiment: Reduction in amyloid beta 42 level in rat CSF at 100 mg/kg, po; design: scale not given: the % may be the effect or the level left
[4] = Cmax in rat at 10 mg/kg, po after 2 hrs; format: ADME, organism-based; design: dose 10 mg/kg, route oral; conditions: in vivo
Outline: (§2)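 Rats given a single 10 mg/kg oral dose. Plasma sampled over 0–6 h for AUC and Cmax, with the time of Cmax recorded. Brain level (ng/g) and brain:plasma concentration ratio taken at 6 h.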

[5] = tested on: Rattus norvegicus; experiment: Reduction in amyloid beta 42 level in rat CSF at 30 mg/kg, po; design: scale not given: the % may be the effect or the level left
[6] = Selectivity ratio of drug level in brain to plasma in rat at 10 mg/kg, po after 6 hrs; format: ADME, organism-based; design: dose 10 mg/kg, route oral; conditions: read-out: BPR; outline: as §2
[7] = Drug level in rat brain at 10 mg/kg, po after 6 hrs; format: ADME, organism-based; design: dose 10 mg/kg, route oral; conditions: read-out: Drug uptake; outline: as §2
[8] = tested on: Brain; experiment: Drug level in rat brain at 30 mg/kg, po; conditions: in vivo, read-out: Drug uptake
[9] = tested on: Plasma; experiment: Drug level in rat plasma at 30 mg/kg, po; conditions: in vivo
[10] = AUC (0 to 6 hrs) in rat at 10 mg/kg, po; format: ADME, organism-based; design: time < 6 hr, dose 10 mg/kg, route oral; conditions: plasma; outline: as §2
[11] = AUC (0 to 6 hrs) in po dosed rat; format: ADME, organism-based; design: time < 6 hr, route oral; conditions: plasma; outline: as §2
[12] = Cmax in rat at 10 mg/kg, po after 1 hr; format: ADME, organism-based; design: dose 10 mg/kg, route oral; conditions: in vivo; outline: as §2
[13] = tested on: Rattus norvegicus; experiment: Reduction in amyloid beta 42 level in po dosed rat CSF; design: scale not given: the % may be the effect or the level left
[14] = tested on: Mus musculus; experiment: Reduction in total amyloid beta level in CRND8 transgenic mouse plasma at 30 mg/kg, po; format: functional; design: scale not given: the % may be the effect or the level left
Outline: (§3)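 CRND8 transgenic mice dosed orally at 30 mg/kg. Plasma Aβ42 and total Aβ sampled 3 h after dosing.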

[15] = tested on: Mus musculus; experiment: Reduction in amyloid beta 42 level in transgenic CRND8 mouse plasma at 30 mg/kg, po; format: functional; design: scale not given: the % may be the effect or the level left; outline: as §3
[16] = tested on: Mus musculus; experiment: Reduction in amyloid beta 42 level in CRND8 transgenic mouse cortical at 30 mg/kg, po; format: functional; design: scale not given: the % may be the effect or the level left

SMILES	Ratio [1]	IC50 [2]	also measured
COCCCNC1=N/C(=C\c2ccc(-n3cnc(C)c3)c(OC)c2)C(=O)N1[C@@H](C)c1ccc(F)cc1	70	287 nM	–
COc1cc(/C=C2\N=C(N)N(Cc3ccc(F)cc3)C2=O)ccc1-n1cnc(C)c1	139	144 nM	–
COc1cc(/C=C2\N=C(NCCO)N([C@H](C)c3ccc(F)cc3)C2=O)ccc1-n1cnc(C)c1	27	63 nM	–
CCCCNC1=N/C(=C\c2ccc(-n3cnc(C)c3)c(OC)c2)C(=O)N1Cc1ccc(F)cc1	70	85 nM	Activity [3]: 38%; Cmax [4]: 2.3 µM; Activity [5]: 10%; Kp at 6 h [6]: 0.7; concentration at 6 h [7]: 449 ng/g; concentration [8]: 5.9 µM; concentration [9]: 7.1 µM; AUC(0-t) at 6 h [10]: 10 µM·h
COc1cc(/C=C2\N=C(N3CCCC3)N([C@@H](C)c3ccc(F)cc3)C2=O)ccc1-n1cnc(C)c1	32	671 nM	–
COc1cc(/C=C2\N=C3NCCCC(c4ccc(F)cc4)N3C2=O)ccc1-n1cnc(C)c1 (racemic)	40	503 nM	–
COc1cc(/C=C2\CCCN([C@@H](C)c3ccc(F)cc3)C2=O)ccc1-n1cnc(C)c1	–	–	AUC(0-t) at 6 h [11]: 60.4 µM·h
CCN1CCCC(c2ccc(F)cc2)N2C(=O)/C(=C/c3ccc(-n4cnc(C)c4)c(OC)c3)N=C12 (single isomer, unassigned; (-)) [listing 1 of 2 here]	–	73 nM	Cmax [12]: 4.2 µM; Activity [13]: 8%; Kp at 6 h [6]: 0.3; concentration at 6 h [7]: 275 ng/g; AUC(0-t) at 6 h [10]: 16.9 µM·h
COc1cc(/C=C2\N=C(NC3CC3)N([C@@H](C)c3ccc(F)cc3)C2=O)ccc1-n1cnc(C)c1	136	287 nM	–
CNC1=N/C(=C\c2ccc(-n3cnc(C)c3)c(OC)c2)C(=O)N1[C@@H](C)c1ccc(F)cc1	25	411 nM	–
COc1cc(/C=C2\N=C3NCC(c4ccc(F)cc4)N3C2=O)ccc1-n1cnc(C)c1 (racemic)	117	135 nM	–
CCN1CCC(c2ccc(F)cc2)N2C(=O)/C(=C/c3ccc(-n4cnc(C)c4)c(OC)c3)N=C12 (single isomer, unassigned; (+))	71	85 nM	–
CCCCNC1=N/C(=C\c2ccc(-n3cnc(C)c3)c(OC)c2)C(=O)N1[C@@H](C)c1ccc(F)cc1	78	258 nM	–
COc1cc(Cc2c[nH]c(=N)n([C@@H](C)c3ccc(F)cc3)c2=O)ccc1-n1cnc(C)c1	–	446 nM	–
COc1cc(/C=C2\N=C3NCCC(c4ccc(F)cc4)N3C2=O)ccc1-n1cnc(C)c1 (single isomer, unassigned; (+))	188	106 nM	–
COc1cc(/C=C2\N=C(N)N([C@H](CO)c3ccc(F)cc3)C2=O)ccc1-n1cnc(C)c1	113	139 nM	–
COc1cc(/C=C2\NC(=O)N([C@H](C)c3ccc(F)cc3)C2=O)ccc1-n1cnc(C)c1	–	3500 nM	–
COc1cc(/C=C2\N=C(NCCO)N([C@@H](C)c3ccc(F)cc3)C2=O)ccc1-n1cnc(C)c1	79	218 nM	–
COC1=N/C(=C\c2ccc(-n3cnc(C)c3)c(OC)c2)C(=O)N1[C@@H](C)c1ccc(F)cc1	23	864 nM	–
COc1cc(/C=C2\N=C(N)N([C@@H](C)c3ccc(F)cc3)C2=O)ccc1-n1cnc(C)c1	55	322 nM	–
COc1cc(/C=C2\N=C(NCC3CC3)N([C@H](C)c3ccc(F)cc3)C2=O)ccc1-n1cnc(C)c1	68	158 nM	–

SMILES	Ratio [1]	IC50 [2]	also measured
CCNC1=N/C(=C\c2ccc(-n3cnc(C)c3)c(OC)c2)C(=O)N1[C@H](C)c1ccc(F)cc1	159	88 nM	Cmax [4]: 2.3 µM; Kp at 6 h [6]: 1.3; concentration at 6 h [7]: 914 ng/g; Activity [14]: 10%; Activity [15]: 80%; Activity [16]: 12%; AUC(0-t) at 6 h [10]: 10.1 µM·h
COCCNC1=N/C(=C\c2ccc(-n3cnc(C)c3)c(OC)c2)C(=O)N1[C@@H](C)c1ccc(F)cc1	66	301 nM	–
COc1cc(/C=C2\N=C(NCCCO)N([C@H](C)c3ccc(F)cc3)C2=O)ccc1-n1cnc(C)c1	153	111 nM	–
COc1cc(/C=C2\N=C(N)N([C@H](CCO)c3ccc(F)cc3)C2=O)ccc1-n1cnc(C)c1	87	229 nM	–
CCNC1=N/C(=C\c2ccc(-n3cnc(C)c3)c(OC)c2)C(=O)N1[C@H](CO)c1ccc(F)cc1	200	91 nM	–
COc1cc(/C=C2/C(=O)N([C@@H](C)c3ccc(F)cc3)C(=N)NC2(C)C)ccc1-n1cnc(C)c1	–	> 20000 nM	–
COc1cc(/C=C2\N=C(N3CCCCC3)N([C@@H](C)c3ccc(F)cc3)C2=O)ccc1-n1cnc(C)c1	21	955 nM	–
CCN1CCCC(c2ccc(F)cc2)N2C(=O)/C(=C/c3ccc(-n4cnc(C)c4)c(OC)c3)N=C12 (racemic) [listing 1 of 2 here]	–	117 nM	–
CCN1CCCC(c2ccc(F)cc2)N2C(=O)/C(=C/c3ccc(-n4cnc(C)c4)c(OC)c3)N=C12 (single isomer, unassigned; (-)) [listing 2 of 2 here]	215	–	–
COc1cc(/C=C2\N=C(NCC3CC3)N([C@@H](C)c3ccc(F)cc3)C2=O)ccc1-n1cnc(C)c1	71	250 nM	–
CCN1CC(c2ccc(F)cc2)N2C(=O)/C(=C/c3ccc(-n4cnc(C)c4)c(OC)c3)N=C12 (single isomer, unassigned; (-))	159	56 nM	–
COc1cc(/C=c2/c(=O)n([C@@H](C)c3ccc(F)cc3)c3n2CCCN=3)ccc1-n1cnc(C)c1	–	7100 nM	–
CCNC1=N/C(=C\c2ccc(-n3cnc(C)c3)c(OC)c2)C(=O)N1[C@H](CCO)c1ccc(F)cc1	117	171 nM	–
CCCCNC1=N/C(=C\c2ccc(-n3cnc(C)c3)c(OC)c2)C(=O)N1[C@H](C)c1ccc(F)cc1	42	92 nM	–
CCNC1=N/C(=C\c2ccc(-n3cnc(C)c3)c(OC)c2)C(=O)N1[C@@H](C)c1ccc(F)cc1	97	220 nM	–
COc1cc(/C=C2\NC(=O)N([C@@H](C)c3ccc(F)cc3)C2=O)ccc1-n1cnc(C)c1	141	163 nM	–
CCN1CCCC(c2ccc(F)cc2)N2C(=O)/C(=C/c3ccc(-n4cnc(C)c4)c(OC)c3)N=C12 (racemic) [listing 2 of 2 here]	169	–	–
COc1cc(/C=C2\N=C(NCCCO)N([C@@H](C)c3ccc(F)cc3)C2=O)ccc1-n1cnc(C)c1	141	163 nM	–
COc1cc(/C=C2\N=C(N)N([C@H](C)c3ccc(F)cc3)C2=O)ccc1-n1cnc(C)c1	65	94 nM	–
COc1cc([C@H](O)C2CNC(=N)N([C@@H](C)c3ccc(F)cc3)C2=O)ccc1-n1cnc(C)c1 (some centres undefined)	–	> 20000 nM	–
CCNC1=N/C(=C\c2ccc(-n3cnc(C)c3)c(OC)c2)C(=O)N1Cc1ccc(F)cc1	104	72 nM	–
